Data from ChEMBL document CHEMBL4706596, “Synthesis, biological evaluation, in silico modeling and crystallization of novel small monocationic molecules with potent antiproliferative activity by dual mechanism” (Eur J Med Chem, 2020).

Tests used:
HeLa [1] = experiment: Antiproliferative activity against human HeLa cells assessed as inhibition of cell proliferation incubated for 72 hrs by MTT assay; assay type: functional
Outline: (§1)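 Cells seeded at 8 × 10³/well and held 18 h at 37 °C, 5% CO₂. Medium then replaced with compound at several concentrations for 72 h at 37 °C, followed by MTT viability read-out. GI50 is taken against cells given the maximum DMSO (0.25%), which is set as 100% viability. Dose-response curves come from at least three independent experiments run in triplicate and are reported as mean ± SE.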

HT-29 [2] = experiment: Antiproliferative activity against human HT-29 cells assessed as inhibition of cell proliferation incubated for 72 hrs by MTT assay; assay type: functional; outline: as §1
RS4-11 [3] = experiment: Antiproliferative activity against human RS4-11 cells assessed as inhibition of cell proliferation incubated for 72 hrs by MTT assay; assay type: functional; outline: as §1
CCRF-CEM [4] = experiment: Antiproliferative activity against human CCRF-CEM cells assessed as inhibition of cell proliferation incubated for 72 hrs by MTT assay; assay type: functional; outline: as §1
[5] = Inhibition of [methyl-14C]choline uptake in human HT-29 cells at 10 uM incubated for 10 mins followed by removal of medium containing compound and subsequent addition of [methyl-14C]choline measured after 5 mins relative to control; assay type: functional; conditions: HT-29, 10 min
Outline: (§2)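 Cells at 200,000/well were incubated for 10 min at 37 °C in medium with or without CKα1 inhibitor. The medium was then removed and cells were exposed to [methyl-¹⁴C]choline (31 Ci/mol) for 5 min at 37 °C. Uptake was stopped by aspiration and two ice-cold PBS washes containing choline. Inhibition is expressed as % of untreated control.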

[6] = Inhibition of [methyl-14C]choline uptake in human HT-29 cells at 30 uM incubated for 10 mins followed by removal of medium containing compound and subsequent addition of [methyl-14C]choline measured after 5 mins relative to control; assay type: functional; conditions: HT-29, 10 min; outline: as §2
[7] = Inhibition of [methyl-14C]choline uptake in human HepG2 cells at 10 uM incubated for 10 mins followed by removal of medium containing compound and subsequent addition of [methyl-14C]choline measured after 5 mins relative to control; assay type: functional; conditions: HepG2, 10 min; outline: as §2
[8] = Inhibition of [methyl-14C]choline uptake in human HepG2 cells at 30 uM incubated for 10 mins followed by removal of medium containing compound and subsequent addition of [methyl-14C]choline measured after 5 mins relative to control; assay type: functional; conditions: HepG2, 10 min; outline: as §2
Choline kinase alpha [9] = biological target: T1, Choline kinase alpha (Homo sapiens, UniProt P35790); experiment: Binding affinity to human CKalpha1 assessed as dissociation constant by spectroflurometry
Outline: (§3)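 Purified human CK (cloned as reported earlier) at 1 µM was titrated with compound in 25 mM Tris, 150 mM NaCl, pH 7.5 at 25 °C. Compound ranges were 0.1–10 µM for CKα1 and 0.5–200 µM for CKβ. Tryptophan quenching was read with excitation at 280 nm, emission 300–400 nm and 5 nm slits. DMSO-matched controls were run, and Kd was fitted to a single-site model. Results are given as mean ± SD.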
Target sequence in this assay (P35790 whole entry): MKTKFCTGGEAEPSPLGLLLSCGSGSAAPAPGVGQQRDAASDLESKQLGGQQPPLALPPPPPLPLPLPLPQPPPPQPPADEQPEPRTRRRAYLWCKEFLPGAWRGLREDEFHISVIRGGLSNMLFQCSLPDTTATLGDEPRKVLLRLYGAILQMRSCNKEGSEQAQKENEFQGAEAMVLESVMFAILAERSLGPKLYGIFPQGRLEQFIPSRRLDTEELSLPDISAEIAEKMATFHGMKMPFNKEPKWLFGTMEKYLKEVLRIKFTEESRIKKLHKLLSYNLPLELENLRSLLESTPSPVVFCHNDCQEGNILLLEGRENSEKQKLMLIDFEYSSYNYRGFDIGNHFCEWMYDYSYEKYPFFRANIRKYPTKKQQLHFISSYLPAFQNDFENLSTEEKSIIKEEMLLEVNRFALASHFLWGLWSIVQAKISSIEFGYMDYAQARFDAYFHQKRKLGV

Choline kinase alpha [10] = biological target: T1, Choline kinase alpha; experiment: (§4) Inhibition of human CKalpha1 assessed as reduction in 14C incorporation from [methyl-14C]choline to phosphatidylcholine at 10 uM using [methyl-14C]choline as substrate preincubated for 5 mins in presence of ATP and MgCl2 followed by substrate addition and measured after 10 mins by liquid scintillation counting method relative to control; conditions: time 15.0 min
Outline: (§5)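 Purified human CKα1 (20 ng) in 100 mM Tris pH 8.5 with 10 mM MgCl₂ and 10 mM ATP, DMSO ≤0.1%, was preincubated 5 min at 37 °C. Reaction was started with 1 mM [methyl-¹⁴C]choline (4500 dpm/nmol), run 10 min at 37 °C and stopped in boiling water. Product was separated by silica TLC, scraped and scintillation-counted against DMSO controls. At least three experiments were run; IC50 was obtained from sigmoidal dose-response fits.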
Target sequence in this assay (P35790 whole entry, looked up): as the sequence (P35790 whole entry) above

Choline kinase alpha [11] = biological target: T1, Choline kinase alpha; experiment: as §4, with “at 30” for “at 10”; conditions: time 15.0 min; outline: as §5
Target sequence in this assay (P35790 whole entry, looked up): as the sequence (P35790 whole entry) above

HeLa [12] = experiment: Antiproliferative activity against human HeLa cells assessed as inhibition of cell proliferation; assay type: functional; outline: as §1
HT-29 [13] = experiment: Antiproliferative activity against human HT-29 cells assessed as inhibition of cell proliferation; assay type: functional; outline: as §1
RS4-11 [14] = experiment: Antiproliferative activity against human RS4-11 cells assessed as inhibition of cell proliferation; assay type: functional; outline: as §1
CCRF-CEM [15] = experiment: Antiproliferative activity against human CCRF-CEM cells assessed as inhibition of cell proliferation; assay type: functional; outline: as §1
Choline kinase alpha [16] = biological target: T1, Choline kinase alpha; experiment: as §4, with “at 50” for “at 10”; conditions: time 15.0 min; outline: as §5
Target sequence in this assay (P35790 whole entry, looked up): as the sequence (P35790 whole entry) above

[17] = biological target: Choline/ethanolamine kinase (Homo sapiens, UniProt Q9Y259); experiment: Binding affinity to human CKbeta assessed as dissociation constant by spectroflurometry; outline: as §3
Homo sapiens = species: Homo sapiens; experiment: Selectivity index, ratio of Kd for human CKbeta to Kd for human CKalpha1
Choline kinase alpha [18] = biological target: T1, Choline kinase alpha; experiment: as §4, with “[…]” for “phosphatidylcholine at 10 uM”; outline: as §5
Target sequence in this assay (P35790 whole entry): as above

Choline/ethanolamine kinase, sequence (Q9Y259 whole entry): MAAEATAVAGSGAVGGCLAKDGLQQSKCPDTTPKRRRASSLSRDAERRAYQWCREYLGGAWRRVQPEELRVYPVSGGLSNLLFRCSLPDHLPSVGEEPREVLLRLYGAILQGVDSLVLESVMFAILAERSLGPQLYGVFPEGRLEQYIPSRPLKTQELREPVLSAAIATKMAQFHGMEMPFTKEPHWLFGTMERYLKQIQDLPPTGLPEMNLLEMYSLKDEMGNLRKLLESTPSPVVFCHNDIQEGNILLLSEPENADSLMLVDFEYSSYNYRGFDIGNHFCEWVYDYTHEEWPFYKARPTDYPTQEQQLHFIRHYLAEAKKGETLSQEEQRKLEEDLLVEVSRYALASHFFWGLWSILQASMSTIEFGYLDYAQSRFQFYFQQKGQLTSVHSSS

Row | SMILES | GI50 (HeLa [1]) | GI50 (HT-29 [2]) | GI50 (RS4-11 [3]) | GI50 (CCRF-CEM [4]) | Kd (Choline kinase alpha [9]) | inhibition (Choline kinase alpha [10]) | inhibition (Choline kinase alpha [11]) | other results
1 | OC1C[N+]2(Cc3ccc(C(F)(F)F)cc3)CCC1CC2 (stereo unspecified) | 82.3 µM | > 100 µM | > 100 µM | > 100 µM |  |  |  | inhibition at 10 µM [5]: 17.6%; inhibition at 30 µM [6]: 21.6%; inhibition at 10 µM [7]: 14.3%; inhibition at 30 µM [8]: 15.1%
2 | Clc1ccc2c(N3CCCCCC3)ccnc2c1 |  |  |  |  | 45 µM |  |  | 
3 | CN(c1ccc(Cl)cc1)c1cc[n+](Cc2ccc(-c3ccccc3)cc2)cc1 | 0.91 µM | 0.23 µM | 0.14 µM | 0.3 µM |  |  |  | inhibition at 10 µM [5]: 78.4%; inhibition at 30 µM [6]: 95%; inhibition at 10 µM [7]: 83.3%; inhibition at 30 µM [8]: 94.8%
4 | OC1C[N+]2(Cc3ccc(-c4ccccc4)cc3)CCC1CC2 (stereo unspecified) | 27.5 µM | 34 µM | 1.7 µM | 16.9 µM |  | 45.6% | 53% | 
5 | CN(c1ccccc1)c1cc[n+](Cc2ccc(-c3ccc(C[n+]4ccc(N(C)c5ccccc5)c5ccc(Cl)cc54)cc3)cc2)c2cc(Cl)ccc12 |  |  |  |  |  |  |  | GI50 (HeLa [12]): 0.83 µM; GI50 (HT-29 [13]): 0.4 µM; GI50 (RS4-11 [14]): 0.17 µM; GI50 (CCRF-CEM [15]): 0.61 µM
6 | c1ccc(C[n+]2ccc(N3CCCC3)cc2)cc1 | 66 µM | 38 µM | 8.3 µM | 5.3 µM | 24 µM | 11.1% | 19.6% | inhibition (Choline kinase alpha [16]): 27.8%
7 | CN(C)c1cc[n+](Cc2ccccc2)cc1 | 44.2 µM | > 100 µM | 30.3 µM | 54.3 µM | 14 µM |  | 37.2% | 
8 | FC(F)(F)c1ccc(C[n+]2ccc(N3CCCC3)c3ccc(Cl)cc32)cc1 | 15 µM | 12.9 µM | 1 µM | 3 µM |  |  | 24.9% | 
9 | c1ccc(-c2ccc(C[n+]3ccc(N4CCCCCC4)c4ccccc43)cc2)cc1 | 14.8 µM | 17.5 µM | 12.8 µM | 8.6 µM |  |  |  | 
10 | CN(c1ccccc1)c1ccnc2cc(Cl)ccc12 |  |  |  |  | 82 µM |  |  | 
11 | c1ccc(-c2ccc(C[N+]34CCC(CC3)CC4)cc2)cc1 | 29.9 µM | 24.7 µM | 2.6 µM | 11.8 µM |  | 26.6% | 30.2% | 
12 | CN(c1ccccc1)c1cc[n+](Cc2ccccc2)c2cc(Cl)ccc12 | 16.3 µM | 4.5 µM | 3 µM | 2.2 µM | 0.89 µM | 23.1% | 28.4% | Kd [17]: 36 µM; Ratio (Homo sapiens): 41; inhibition (Choline kinase alpha [16]): 18.6%
13 | Clc1ccc2c(N3CCCC3)cc[n+](Cc3ccc(-c4ccccc4)cc3)c2c1 | 0.28 µM | 0.04 µM | 0.05 µM | 0.04 µM |  | 36.9% | 46.3% | 
14 | CN(C)c1cc[n+](Cc2ccc(C(F)(F)F)cc2)cc1 | 23.2 µM | 11.2 µM | 7.9 µM | 18 µM |  | 25.4% | 33.5% | inhibition at 10 µM [5]: 14.3%; inhibition at 30 µM [6]: 22.7%; inhibition at 10 µM [7]: 11.7%; inhibition at 30 µM [8]: 16.9%
15 | CN(C)c1cc[n+](Cc2ccc(-c3ccccc3)cc2)cc1 | 0.74 µM | 0.29 µM | 0.83 µM | 0.43 µM | 1.7 µM | 18.9% | 26.4% | 
16 | FC(F)(F)c1ccc(C[N+]23CCC(CC2)CC3)cc1 | 90.8 µM | > 100 µM | > 100 µM | > 100 µM |  | 8.07% | 24.7% | inhibition at 10 µM [5]: 9.1%; inhibition at 30 µM [6]: 2.4%; inhibition at 10 µM [7]: 5.1%; inhibition at 30 µM [8]: 17.7%
17 | FC(F)(F)c1ccc(C[n+]2ccc(N3CCCC3)cc2)cc1 | 42.1 µM | 8.1 µM | 7.6 µM | 12 µM |  |  |  | 
18 | c1ccc(-c2ccc(C[n+]3ccc(N4CCCC4)cc3)cc2)cc1 | 0.95 µM | 0.16 µM | 0.22 µM | 0.18 µM | 0.67 µM |  | 28% | inhibition at 10 µM [5]: 56.7%; inhibition at 30 µM [6]: 79.5%; inhibition at 10 µM [7]: 70.3%; inhibition at 30 µM [8]: 84.3%
19 | Clc1ccc2c(N3CCCCCC3)cc[n+](Cc3ccccc3)c2c1 | 16.2 µM | 4.6 µM | 0.03 µM | 0.56 µM | 0.4 µM | 35.8% | 27.5% | Kd [17]: 33 µM; Ratio (Homo sapiens): 83; inhibition (Choline kinase alpha [16]): 38.7%
20 | CN(c1ccc(Cl)cc1)c1cc[n+](Cc2ccc(C(F)(F)F)cc2)c2cc(Cl)ccc12 | 2.6 µM | 1.3 µM | 1.3 µM | 2 µM |  | 10.4% | 14.5% | 
21 | c1cc(N2CCCC2)ccn1 |  |  |  |  | 49 µM |  |  | 
22 | CN(c1ccccc1)c1cc[n+](Cc2ccc(C(F)(F)F)cc2)c2cc(Cl)ccc12 | 2.1 µM | 3 µM | 2.7 µM | 2.1 µM |  |  |  | 
23 | CN(C)c1cc[n+](Cc2ccc(CCCCc3ccc(C[n+]4ccc(N(C)C)cc4)cc3)cc2)cc1 |  |  |  |  |  |  |  | GI50 (HeLa [12]): 1.9 µM; GI50 (HT-29 [13]): 1.9 µM; GI50 (RS4-11 [14]): 1 µM; GI50 (CCRF-CEM [15]): 0.21 µM
24 | FC(F)(F)c1ccc(C[n+]2ccc(N3CCCCCC3)c3ccc(Cl)cc32)cc1 | 4.7 µM | 5.4 µM | 3.2 µM | 4.6 µM |  | 34.7% | 52.7% | 
25 | Clc1ccc2c(N3CCCC3)cc[n+](Cc3ccccc3)c2c1 | 19.6 µM | 4.1 µM | 1.23 µM | 3.4 µM |  | 31.5% | 35% | 
26 | CN(c1ccccc1)c1cc[n+](Cc2ccc(-c3ccccc3)cc2)c2cc(Cl)ccc12 | 1.7 µM | 0.85 µM | 1.4 µM | 1.7 µM | 0.185 µM | 38.6% | 76% | Kd [17]: 20 µM; Ratio (Homo sapiens): 108; IC50 (Choline kinase alpha [18]): 12.6 µM; inhibition at 10 µM [5]: 85.5%; inhibition at 30 µM [6]: 93.3%; inhibition at 10 µM [7]: 87.2%; inhibition at 30 µM [8]: 94.8%
27 | CN(C)c1ccncc1 |  |  |  |  | 35 µM |  |  | 
